Measurements taken from ChEMBL document CHEMBL2150946, “Rationally designed cyclic analogues of luteinizing hormone-releasing hormone: enhanced enzymatic stability and biological properties” (Eur J Med Chem, 2012).
Blank lines part the entries; values can stand above or below the molecule they belong to. The source made the active and inactive calls. The calls are words filed in the database; no cut-off is given here.

Experiments:
Mus musculus [1] = assay: Agonist activity at LHRH1 receptor in C57BL/6N mouse assessed as release of testosterone in plasma at 100 ug/kg, ip in presence of cetrorelix; assay type: functional, organism-based
In short: (§1)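 Male C57BL/6N mice first received cetrorelix 1 mg kg-1 i.p. After 15 min, peptide was given i.p. at 1 or 100 µg kg-1 (n = 5). Plasma testosterone was quantified by LC-MS/MS with a dexamethasone internal standard.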

[2] = Half life in overnight fasted C57BL/6N mouse at 1 mg/kg, ip; assay type: ADME, organism-based; parameters: dose 1 mg/kg, route intraperitoneal; conditions: in vivo
In short: (§2)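 Male C57BL/6 mice, fasted 12 h overnight, given 1 mg kg-1 i.p. in saline. Blood was taken by cardiac puncture under isoflurane at 1, 2, 4 and 6 h post-dose (n = 5). Plasma was deproteinized and peptide was quantified by LC-MS/MS (MRM) against an internal standard using nine-point calibration curves. Parameters were derived from the plasma concentration–time data.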

[3] = Analytical recovery in overnight fasted C57BL/6N mouse plasma assessed as compound recovered at 5 ng/mL, ip
[4] = Drug excretion in overnight fasted C57BL/6N mouse assessed as elimination rate constant at 1 mg/kg, ip; assay type: ADME, organism-based; parameters: dose 1 mg/kg, route intraperitoneal; conditions: in vivo, read-out: Drug excretion (converted); in short: as §2
[5] = Metabolic stability in mouse renal epithelial cell membranes assessed as compound remaining at 10 nM measured at 120 mins; assay type: ADME, cell-based; conditions: read-out: Stability
In short: (§3)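 Mouse kidney membranes (100,000 × g pellet) in 20 mM phosphate/100 mM NaCl, pH 7.4, at 4 mg/ml protein, incubated with 10 nM peptide at 37 °C with shaking. Sampling at 0, 30, 60 and 120 min was stopped with acetonitrile. LC-MS/MS (MRM) peak areas are expressed relative to t = 0 (100%).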

[6] = AUC in overnight fasted C57BL/6N mouse at 1 mg/kg, ip; assay type: ADME, organism-based; parameters: dose 1 mg/kg, route intraperitoneal; conditions: plasma; in short: as §2
HEK293 = assay: (§4) Displacement of [125I]-Tyr6, His5 from human LHRH1 receptor expressed in HEK 293 cells after 16 to 19 hrs by gamma counter; assay type: cell-based
In short: (§5)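 Competition binding on membranes from HEK 293 cells stably expressing human LHRH-I receptor, in HEPES buffer with CaCl2, MgCl2 and 0.5% BSA, pH 7.4. Radioligand was 120,000–240,000 cpm [125I-Tyr6,His5]LHRH with rising peptide concentrations, 16–19 h at 4 °C. Samples were filtered on PEI-soaked GF/C and gamma counted. Data were fitted to a one-site model by nonlinear regression; 3–4 experiments.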

[7] = as §4; assay type: cell-based; conditions: hek293; in short: as §5
[8] = Tmax in overnight fasted C57BL/6N mouse at 1 mg/kg, ip; assay type: ADME, organism-based; parameters: dose 1 mg/kg, route intraperitoneal; conditions: in vivo; in short: as §2
[9] = Cmax in overnight fasted C57BL/6N mouse at 1 mg/kg, ip; assay type: ADME, organism-based; parameters: dose 1 mg/kg, route intraperitoneal; conditions: in vivo; in short: as §2
Plasma = assay: Metabolic stability in overnight fasted C57BL/6N mouse plasma at 1 mg/kg, ip; assay type: ADME, organism-based; parameters: dose 1 mg/kg, route intraperitoneal; conditions: in vivo
In short: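 Plasma peptide stability in vivo: fasted male C57BL/6 mice received 1 mg kg-1 i.p. in saline. Cardiac-puncture plasma was collected at 1, 2, 4 and 6 h (n = 5). Peptide was measured by LC-MS/MS after protein precipitation.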

Mus musculus [10] = assay: Agonist activity at LHRH1 receptor in C57BL/6N mouse assessed as release of testosterone in plasma at 100 ug/kg, ip; assay type: functional, organism-based
In short: (§6)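 Male C57BL/6N mice were pretreated i.p. with saline. After 15 min, peptide was given i.p. at 1 or 100 µg kg-1 (n = 5). Plasma testosterone was measured by LC-MS/MS with a dexamethasone internal standard.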

[11] = Metabolic stability in overnight fasted C57BL/6N mouse plasma assessed as compound remaining at 50 ng/mL, ip; assay type: ADME, cell-free; conditions: read-out: Stability
In short: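 Recovery of spiked peptide from mouse plasma at 5 and 50 ng/mL. Plasma was extracted by protein precipitation and analysed by LC-MS/MS with an internal standard.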

[12] = Metabolic stability in mouse renal epithelial cell membranes assessed as compound remaining at 10 nM measured at 30 mins; assay type: ADME, cell-based; conditions: for remaining at 0.5 h, 0.01 µM: renal epithelial cell membranes, read-out: Stability; in short: as §3
Mus musculus [13] = assay: Agonist activity at LHRH1 receptor in C57BL/6N mouse assessed as testosterone AUC (1 to 6 hrs) at 1 mg/kg, ip; assay type: functional; conditions: route intraperitoneal
In short: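 Male C57BL/6N mice were dosed 1 mg kg-1 i.p. with saline vehicle controls (n = 5). Cardiac-puncture plasma was taken at 1, 2, 4 and 6 h. Testosterone was quantified by LC-MS/MS with a dexamethasone internal standard, calibrated 0.05–100 ng mL-1. AUC was computed over 1–6 h; mean ± SD.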

Mus musculus [14] = assay: Agonist activity at LHRH1 receptor in C57BL/6N mouse assessed as release of testosterone in plasma at 1 ug/kg, ip in presence of cetrorelix; assay type: functional, organism-based; in short: as §1
Mus musculus [15] = assay: Agonist activity at LHRH1 receptor in C57BL/6N mouse assessed as release of testosterone in plasma at 1 ug/kg, ip; assay type: functional, organism-based; in short: as §6

Structure (SMILES): CCNC(=O)[C@@H]1CCCN1C(=O)[C@H](CCCNC(=N)N)NC(=O)[C@H](CC(C)C)NC(=O)[C@@H](CC(C)C)NC(=O)[C@H](Cc1ccc(O)cc1)NC(=O)[C@H](CO)NC(=O)[C@H](Cc1c[nH]c2ccccc12)NC(=O)[C@H](Cc1c[nH]cn1)NC(=O)[C@@H]1CCC(=O)N1 [LEUPROLIDE]
half-life [2]: 42 min | recovered at 5 ng/mL [3]: > 90% | k el [4]: 0.000278 s⁻¹ | AUC [6]: 138 ng·h/mL | Activity (Mus musculus [14]): inactive | inhibition (HEK293): Dose-dependent effect | pIC50 [7]: 9.12 | Cmax [9]: 190 ng/mL | Stability (Plasma): Stable | Activity (Mus musculus [15]): Active | remaining at 50 ng/mL [11]: > 90% | remaining at 0.5 h, 0.01 µM [12]: 3% | Activity (Mus musculus [13]): 244.1 ng·h/mL

Structure (SMILES): CC(C)C[C@H](NC(=O)CNC(=O)[C@H](Cc1ccc(O)cc1)NC(=O)[C@H](CO)NC(=O)[C@H](Cc1c[nH]c2ccccc12)NC(=O)[C@H](Cc1cnc[nH]1)NC(=O)[C@@H]1CCC(=O)N1)C(=O)N[C@@H](CCCNC(=N)N)C(=O)N1CCC[C@H]1C(=O)NCC(N)=O [GONADORELIN]
inhibition (HEK293): Dose-dependent effect | Stability ([12]; epithelial cell, 0.5 h, 0.01 µM): Unstable

Structure (SMILES): COc1ccc(C[C@@H]2NC(=O)[C@H](CO)NC(=O)[C@H](Cc3c[nH]c4ccccc34)NC(=O)[C@H](Cc3cnc[nH]3)NC(=O)[C@@H]3CCCN3C(=O)CCCCCNC(=O)C[C@H](C)NC(=O)[C@@H]3CCCN3C(=O)[C@H](CCCNC(=N)N)NC(=O)[C@H](CC(C)C)NC(=O)[C@@H](CC(C)C)NC2=O)cc1
inhibition (HEK293): Dose-dependent effect | pIC50 [7]: 5.54 | remaining at 0.5 h, 0.01 µM [12]: 90%

Structure (SMILES): COc1ccc(C[C@@H]2NC(=O)[C@H](CO)NC(=O)[C@H](Cc3c[nH]c4ccccc34)NC(=O)[C@H](Cc3cnc[nH]3)NC(=O)[C@@H]3CCCN3C(=O)CNC(=O)[C@@H]3CCN3C(=O)[C@H](CCCNC(=N)N)NC(=O)[C@H](CC(C)C)NC(=O)[C@@H](Cc3c[nH]c4ccccc34)NC2=O)cc1
inhibition (HEK293): Dose-dependent effect | pIC50 [7]: 5.58 | remaining at 0.5 h, 0.01 µM [12]: 68%

Now from value to molecule, other results behind:

Activity (Mus musculus [1]): inactive | half-life [2]: 30 min | recovered at 5 ng/mL [3]: > 90% | k el [4]: 0.000278 s⁻¹ | remaining at 2 h, 0.01 µM [5]: 100% | AUC [6]: 808 ng·h/mL | Tmax [8]: 1 h | Cmax [9]: 834 ng/mL | Stability (Plasma): Stable | Activity (Mus musculus [10]): Active | remaining at 50 ng/mL [11]: > 90% | remaining at 0.5 h, 0.01 µM [12]: 100%
Structure (SMILES): CC(C)C[C@@H]1NC(=O)[C@@H](CC(C)C)NC(=O)[C@H](Cc2ccc(O)cc2)NC(=O)[C@H](CO)NC(=O)[C@H](Cc2c[nH]c3ccccc23)NC(=O)[C@H](Cc2cnc[nH]2)NC(=O)[C@@H]2CCCN2C(=O)C[C@H](C)NC(=O)[C@@H]2CCCN2C(=O)[C@H](CCCNC(=N)N)NC1=O
inhibition (HEK293): Dose-dependent effect | pIC50 [7]: 6.17 | Activity (Mus musculus [13]): 61.1 ng·h/mL

remaining at 0.5 h, 0.01 µM [12]: 90%
Structure (SMILES): COc1ccc(C[C@@H]2NC(=O)[C@H](CO)NC(=O)[C@H](Cc3c[nH]c4ccccc34)NC(=O)[C@H](Cc3cnc[nH]3)NC(=O)[C@@H]3CCCN3C(=O)CC(C)NC(=O)[C@@H]3CCN3C(=O)[C@H](CCCNC(=N)N)NC(=O)[C@H](CC(C)C)NC(=O)[C@@H](CC(C)C)NC2=O)cc1 (some centres not stated)
inhibition (HEK293): Dose-dependent effect | pIC50 [7]: 5.82

remaining at 0.5 h, 0.01 µM [12]: 72%
Structure (SMILES): CC(C)C[C@@H]1NC(=O)[C@@H](CC(C)C)NC(=O)[C@H](Cc2ccc(O)cc2)NC(=O)[C@H](CO)NC(=O)[C@H](Cc2c[nH]c3ccccc23)NC(=O)[C@H](Cc2cnc[nH]2)NC(=O)[C@@H]2CCCN2C(=O)CCCCCNC(=O)C[C@H](C)NC(=O)[C@@H]2CCCN2C(=O)[C@H](CCCNC(=N)N)NC1=O
inhibition (HEK293): Dose-dependent effect | pIC50 [7]: 5.31
